A selection: hits, their analogues and other compounds. The true share with any hit is near 3.1%.
hERG protect: hERG rescue from dofetilide block, primary screen, cell-based, CHO-hERG, FluxOR thallium flux, dofetilide IC70; Voltage-gated inwardly rectifying potassium channel KCNH2 (Homo sapiens), Q12809; dofetilide IC70 present; activation (rescue from dofetilide block), less the hit threshold, % at 10 µM; 0.51% of 310,000 active;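 active means activation above the mean of controls blocked by dofetilide plus 5 SD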;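 further: thallium influx through hERG after potassium depolarization seen as dye fluorescence rise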
KCNK3 block: human KCNK3 channel inhibitors, primary screen, CHO cells, FluxOR thallium flux, B-score; FluxOR fluorescence; hits give low values; Potassium channel subfamily K member 3 (Homo sapiens), O14649; B-score at 10 µM; AID 602410, 2012; 0.84% of 340,000 active;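 active means B-score under library mean minus 4 SD, starting fluorescence ratio at most library mean plus 5 SD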;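 further: more negative B-score means stronger inhibition of thallium flux through KCNK3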
KCNQ1 inh: inhibitors of human KCNQ1 channel, primary screen, cell-based, thallium flux, high-throughput. Potassium voltage-gated channel subfamily KQT member 1 (Homo sapiens), P51787. CHO-K1 KCNQ1, FluxOR thallium flux fluorescence; hits give high values. B-score at 10 µM. 1.3% of 310,000 active. AID 2642, 2010;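 active means compounds whose thallium flux B-score, printed positive for inhibition, exceeds three library SD while starting fluorescence stays within three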;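 further: channel opened by potassium depolarization with thallium stimulus after 20 min compound exposure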
Target sequence (P51787 whole entry, looked up): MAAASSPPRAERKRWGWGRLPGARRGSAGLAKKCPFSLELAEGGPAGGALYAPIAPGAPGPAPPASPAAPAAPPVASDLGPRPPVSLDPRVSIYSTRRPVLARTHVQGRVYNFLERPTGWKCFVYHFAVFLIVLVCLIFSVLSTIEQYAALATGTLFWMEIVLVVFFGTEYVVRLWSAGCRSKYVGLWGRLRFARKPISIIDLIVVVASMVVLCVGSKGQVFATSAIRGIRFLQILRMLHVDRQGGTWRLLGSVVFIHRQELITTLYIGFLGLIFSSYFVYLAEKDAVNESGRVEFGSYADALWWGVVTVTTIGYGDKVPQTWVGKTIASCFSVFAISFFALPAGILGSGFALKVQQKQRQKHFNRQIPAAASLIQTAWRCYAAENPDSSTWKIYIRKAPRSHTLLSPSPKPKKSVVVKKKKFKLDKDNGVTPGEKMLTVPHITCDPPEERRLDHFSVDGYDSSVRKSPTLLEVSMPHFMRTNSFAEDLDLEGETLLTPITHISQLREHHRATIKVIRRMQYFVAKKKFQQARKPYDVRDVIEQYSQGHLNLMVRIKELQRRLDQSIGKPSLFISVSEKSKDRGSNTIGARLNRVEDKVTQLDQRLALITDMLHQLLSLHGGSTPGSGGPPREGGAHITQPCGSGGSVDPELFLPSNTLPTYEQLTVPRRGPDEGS
KCNK9 inh: KCNK9 potassium channel inhibitors, primary screen, HEK293 cells, thallium flux; Potassium channel subfamily K member 9 (Homo sapiens), Q9NPC2; FluxOR thallium flux fluorescence; hits give low values; B-score at 10 µM; 1.2% of 310,000 active; AID 488922, 2010;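 active means ratio B-score over 3 SD below the library mean, with starting fluorescence within 5 SD of its mean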;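 further: negative B-score means less thallium flux so channel inhibition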
KCNQ1 pot: potentiators or activators of KCNQ1 channel, primary screen, cell-based, thallium flux, high-throughput | Potassium voltage-gated channel subfamily KQT member 1 (Homo sapiens), P51787 | CHO-K1 KCNQ1, thallium flux FluxOR fluorescence; hits give high values | B-score at 10 µM | 0.35% of 310,000 active | AID 2648, 2010;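 active means fluorescence ratio B-score, a plate-corrected score, at least three library SD, with initial intensity B-score within 5 SD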
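Doses: Single concentration per compound, DMSO matched to controls | Test system: KCNQ1-transfected CHO-K1 cells | Timing: 90 min dye loading and 20 min compound exposure, both at room temperature | Measured by: Kinetic FluxOR thallium fluorescence, 10-s 1-Hz baseline, 110-s post-stimulus read | Medium: Assay buffer with matched DMSO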
* = called active by the depositor.

Results for CCn1cc(CCCC(=O)NCc2ccccc2OC)c2ccccc21 ?
hERG protect: -3; KCNK3 block: inactive; KCNQ1 inh: inactive; KCNK9 inh: inactive; KCNQ1 pot: inactive

How did CCCC(=O)NC1CCCc2c1cnn2-c1ccc(C)c(C)c1 (stereo not given) do in these assays?
hERG protect: -9; KCNK3 block: inactive; KCNQ1 inh: inactive; KCNK9 inh: inactive; KCNQ1 pot: inactive

What do the screens show for `COc1cc(/C=C/c2ccc3c(Br)cc(Br)c(O)c3n2)ccc1O`?
hERG protect: 4.7*; KCNK3 block: inactive; KCNQ1 inh: inactive; KCNK9 inh: inactive; KCNQ1 pot: inactive

How did Cc1noc(C)c1COc1ccc(C(=O)NCC(c2c(F)cccc2Cl)N(C)C)cc1 (stereo not given) do in these assays?
KCNK3 block: inactive

What do the screens show for `Cc1c(N2C(=O)/C(=C\c3ccccc3O)SC2=S)c(=O)n(-c2ccccc2)n1C`?
hERG protect: 17*; KCNK3 block: inactive; KCNQ1 inh: inactive; KCNK9 inh: inactive; KCNQ1 pot: 42*

What do the screens show for `COc1cccc(Nc2nc(-c3ccc(O)cc3)cs2)c1`?
hERG protect: -32; KCNK3 block: inactive; KCNQ1 inh: inactive; KCNK9 inh: inactive; KCNQ1 pot: inactive

What do the screens show for `Nc1nc2c(C(=O)N3CCOCC3)nnn2c2ccccc12`?
hERG protect: -6; KCNK3 block: inactive; KCNQ1 inh: inactive; KCNK9 inh: inactive; KCNQ1 pot: inactive

What do the screens show for `CCCCNC(=S)NNC(=O)c1nn(C)c(C)c1Cl`?
hERG protect: -14; KCNK3 block: inactive; KCNQ1 inh: inactive; KCNK9 inh: inactive; KCNQ1 pot: 17*

What do the screens show for `Cc1sc2ncnc(NCC(O)c3ccccc3)c2c1C` (stereo not given)?
hERG protect: -16; KCNK3 block: inactive; KCNQ1 inh: inactive; KCNK9 inh: inactive; KCNQ1 pot: inactive

How did CCCN(C(=O)c1cc(S(=O)(=O)N(C)c2ccccc2OC)ccc1C)C1CCS(=O)(=O)C1 (stereo not given) do in these assays?
KCNK3 block: inactive

How did COc1ccc(C2=NOC(Cn3nc(C(=O)NCc4ccccc4OC)cc3-c3ccccc3)C2)cc1 (stereo not given) do in these assays?
hERG protect: -23; KCNK3 block: inactive; KCNQ1 inh: inactive; KCNK9 inh: inactive; KCNQ1 pot: inactive

Results for CCCc1cc2c(cc1NC(=O)c1ccc(C(C)(C)C)cc1)OCO2 ?
hERG protect: -6; KCNK3 block: inactive; KCNQ1 inh: inactive; KCNK9 inh: -7.7*; KCNQ1 pot: inactive

How did CC(C)(C)c1ccc(C(=O)NC(=S)Nc2nc3c(s2)CCCC3)cc1 do in these assays?
hERG protect: 28*; KCNK3 block: inactive; KCNQ1 inh: inactive; KCNK9 inh: inactive; KCNQ1 pot: 33*

Results for CC(C)(C)OC(=O)C[C@@H]1C/C=C\C[C@@H](CC(=O)N(CCO)Cc2ccccc2)C(=O)N[C@H](C(C)(C)C)COC1=O ?
KCNK3 block: inactive

Results for Cn1c(-c2ccc3c(c2)OCO3)cnc1NCc1ccc(Cl)cc1 ?
hERG protect: -16; KCNK3 block: inactive; KCNQ1 inh: 11*; KCNK9 inh: inactive; KCNQ1 pot: inactive

What do the screens show for `CCn1c(=S)[nH]c2c(c1=O)C(C)(C)Cc1ccccc1-2`?
hERG protect: 45*; KCNK3 block: inactive; KCNQ1 inh: inactive; KCNK9 inh: inactive; KCNQ1 pot: 17*

What do the screens show for `CN(C(=O)/C(N=Nc1cccc(C(F)(F)F)c1)=C(\O)C(F)(F)F)c1ccccc1`?
hERG protect: -24; KCNK3 block: inactive; KCNQ1 inh: 6*; KCNK9 inh: inactive; KCNQ1 pot: inactive

Results for COc1ccc2c(c1)c(CC(=O)Nc1cc(C)ccc1C)c(C)n2C(=O)c1ccc(Cl)cc1 ?
hERG protect: -12; KCNK3 block: inactive; KCNQ1 inh: inactive; KCNK9 inh: inactive; KCNQ1 pot: inactive

Results for O=C1CC(N2CCN(C3CC(=O)N(CCc4ccccc4)C3=O)CC2)C(=O)N1CCc1ccccc1 (stereo not given) ?
hERG protect: -3; KCNK3 block: inactive; KCNQ1 inh: inactive; KCNK9 inh: inactive; KCNQ1 pot: inactive

What do the screens show for `S=C(NCCc1ccccn1)Nc1cc(Cl)cc(Cl)c1`?
hERG protect: -11; KCNK3 block: inactive; KCNQ1 inh: 6*; KCNK9 inh: inactive; KCNQ1 pot: inactive

How did O=C(NNC(=O)c1cccc2ccccc12)c1ccc(Br)cc1 do in these assays?
KCNK3 block: inactive

What do the screens show for `Nc1ccn(Cc2ccccc2)n1`?
hERG protect: 41*; KCNK3 block: inactive; KCNQ1 inh: inactive; KCNK9 inh: inactive; KCNQ1 pot: inactive

What do the screens show for `Cc1nc(S(=O)(=O)Cc2ccccc2Cl)nc2c1CCC2`?
hERG protect: -11; KCNK3 block: inactive; KCNQ1 inh: inactive; KCNK9 inh: inactive; KCNQ1 pot: inactive

How did CCCOc1ccc(Cc2c(Cl)nc(SC)nc2N(C)C)cc1 do in these assays?
hERG protect: -10; KCNK3 block: inactive; KCNQ1 inh: inactive; KCNK9 inh: inactive; KCNQ1 pot: inactive

What do the screens show for `O=C(Cc1n[nH]c(=O)c2ccccc12)OCC(=O)c1ccc(F)c(F)c1`?
hERG protect: -12; KCNK3 block: inactive; KCNQ1 inh: inactive; KCNK9 inh: inactive; KCNQ1 pot: inactive

Results for CC(C)(C)c1ccc(NC(=O)C(=O)C2C(=O)Nc3ccccc32)cc1 (stereo not given) ?
hERG protect: 5.7*; KCNK3 block: inactive; KCNQ1 inh: inactive; KCNK9 inh: inactive; KCNQ1 pot: inactive

How did O=C(c1cc(COc2ccc3ncccc3c2)on1)N1CCCC1 do in these assays?
hERG protect: -11; KCNK3 block: inactive; KCNQ1 inh: inactive; KCNK9 inh: inactive; KCNQ1 pot: inactive

What do the screens show for `COc1ccc2oc(=O)c(-c3nc(C)cs3)cc2c1`?
KCNK3 block: inactive

Results for CCCCCCn1c(N2CCN(c3cccc(Cl)c3)CC2)nc2c1c(=O)[nH]c(=O)n2C ?
hERG protect: -3; KCNK3 block: inactive; KCNQ1 inh: inactive; KCNK9 inh: -7.6*; KCNQ1 pot: inactive

Results for COc1cccc(C(=O)Nc2ccccc2)c1 ?
hERG protect: 5.4*; KCNK3 block: inactive; KCNQ1 inh: inactive; KCNK9 inh: inactive; KCNQ1 pot: inactive

How did Cc1cc(O)cc2c1C(=O)/C(=C/c1ccco1)O2 do in these assays?
hERG protect: -11; KCNK3 block: inactive; KCNQ1 inh: 11*; KCNK9 inh: inactive; KCNQ1 pot: inactive

Screening results: PubChem, Johns Hopkins Ion Channel Center
